Assay results taken from ChEMBL document CHEMBL2163321 (J Med Chem, 2012).

Tests used:
[1] = target: T1, Gamma-butyrobetaine dioxygenase (Homo sapiens, UniProt O75936); assay: Inhibition of human BBOX1 by fluorescence based assay
T1 sequence (O75936 whole entry): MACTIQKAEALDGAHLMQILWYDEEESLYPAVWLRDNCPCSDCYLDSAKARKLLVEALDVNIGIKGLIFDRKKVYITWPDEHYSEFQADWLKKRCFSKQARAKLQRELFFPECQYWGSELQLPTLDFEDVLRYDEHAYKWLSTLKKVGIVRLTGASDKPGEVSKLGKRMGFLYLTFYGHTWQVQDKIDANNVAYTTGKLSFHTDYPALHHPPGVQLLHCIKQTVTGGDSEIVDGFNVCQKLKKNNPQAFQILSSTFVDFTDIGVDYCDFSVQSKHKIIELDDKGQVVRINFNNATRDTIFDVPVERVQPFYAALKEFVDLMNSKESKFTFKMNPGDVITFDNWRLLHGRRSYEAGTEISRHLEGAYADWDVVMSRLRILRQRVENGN

[2] = target: T2, Lysine-specific demethylase 4E (Homo sapiens, UniProt B2RXH2); assay: Inhibition of human KDM4E expressed in Escherichia coli using methyl lysine peptide substrate by AlphaScreen assay
T2 sequence (B2RXH2 whole entry): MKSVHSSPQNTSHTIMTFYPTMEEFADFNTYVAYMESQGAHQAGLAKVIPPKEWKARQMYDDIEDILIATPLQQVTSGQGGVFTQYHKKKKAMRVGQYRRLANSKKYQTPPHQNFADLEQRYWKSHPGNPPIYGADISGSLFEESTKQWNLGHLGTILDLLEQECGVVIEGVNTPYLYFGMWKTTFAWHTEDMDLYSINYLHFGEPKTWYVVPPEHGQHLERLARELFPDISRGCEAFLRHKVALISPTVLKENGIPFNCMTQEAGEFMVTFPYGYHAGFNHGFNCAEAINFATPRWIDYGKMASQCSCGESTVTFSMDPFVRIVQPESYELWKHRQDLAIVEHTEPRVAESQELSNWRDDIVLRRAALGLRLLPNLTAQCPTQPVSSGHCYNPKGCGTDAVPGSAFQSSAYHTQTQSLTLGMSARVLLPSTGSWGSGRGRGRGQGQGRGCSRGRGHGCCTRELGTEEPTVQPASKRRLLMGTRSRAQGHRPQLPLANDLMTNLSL
How it was run: (§1)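 AlphaScreen read-out: immunodetection of the lysine methylation state of the biotinylated histone peptide product, captured on streptavidin and Protein A conjugated beads. Reactions were run in the linear range with 2OG near or below its Km.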

Egl nine homolog 1 = Egl nine homolog 1 (Homo sapiens, UniProt Q9GZT9); assay: Inhibition of human PHD2 expressed in Escherichia coli by AlphaScreen assay
[3] = target: Lysine-specific demethylase 6B (Homo sapiens, UniProt O15054); assay: Inhibition of human KDM6B catalytic domain expressed in Escherichia coli using methyl lysine peptide substrate by AlphaScreen assay; how it was run: as §1
[4] = Inhibition of human KDM3A catalytic domain expressed in Sf9 cells methyl lysine peptide substrate by AlphaScreen assay
How it was run: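 AlphaScreen activity assay run within the linear range of the reaction. It immunodetects the lysine methylation state of a biotin-conjugated histone peptide product, using Streptavidin- and Protein A-conjugated beads.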

[5] = target: Lysine-specific demethylase 5C (Homo sapiens, UniProt P41229); assay: Inhibition of human KDM5C catalytic domain expressed in Sf9 cells using methyl lysine peptide substrate by AlphaScreen assay; how it was run: as §1
[6] = target: Histone lysine demethylase PHF8 (Homo sapiens, UniProt Q9UPP1); assay: Inhibition of human PHF8 expressed in Escherichia coli using methyl lysine peptide substrate by AlphaScreen assay
[7] = target: T3, Lysine-specific demethylase 2A (Homo sapiens, UniProt Q9Y2K7); assay: Inhibition of human KDM2A expressed in Escherichia coli using methyl lysine peptide substrate by AlphaScreen assay
T3 sequence (Q9Y2K7 whole entry): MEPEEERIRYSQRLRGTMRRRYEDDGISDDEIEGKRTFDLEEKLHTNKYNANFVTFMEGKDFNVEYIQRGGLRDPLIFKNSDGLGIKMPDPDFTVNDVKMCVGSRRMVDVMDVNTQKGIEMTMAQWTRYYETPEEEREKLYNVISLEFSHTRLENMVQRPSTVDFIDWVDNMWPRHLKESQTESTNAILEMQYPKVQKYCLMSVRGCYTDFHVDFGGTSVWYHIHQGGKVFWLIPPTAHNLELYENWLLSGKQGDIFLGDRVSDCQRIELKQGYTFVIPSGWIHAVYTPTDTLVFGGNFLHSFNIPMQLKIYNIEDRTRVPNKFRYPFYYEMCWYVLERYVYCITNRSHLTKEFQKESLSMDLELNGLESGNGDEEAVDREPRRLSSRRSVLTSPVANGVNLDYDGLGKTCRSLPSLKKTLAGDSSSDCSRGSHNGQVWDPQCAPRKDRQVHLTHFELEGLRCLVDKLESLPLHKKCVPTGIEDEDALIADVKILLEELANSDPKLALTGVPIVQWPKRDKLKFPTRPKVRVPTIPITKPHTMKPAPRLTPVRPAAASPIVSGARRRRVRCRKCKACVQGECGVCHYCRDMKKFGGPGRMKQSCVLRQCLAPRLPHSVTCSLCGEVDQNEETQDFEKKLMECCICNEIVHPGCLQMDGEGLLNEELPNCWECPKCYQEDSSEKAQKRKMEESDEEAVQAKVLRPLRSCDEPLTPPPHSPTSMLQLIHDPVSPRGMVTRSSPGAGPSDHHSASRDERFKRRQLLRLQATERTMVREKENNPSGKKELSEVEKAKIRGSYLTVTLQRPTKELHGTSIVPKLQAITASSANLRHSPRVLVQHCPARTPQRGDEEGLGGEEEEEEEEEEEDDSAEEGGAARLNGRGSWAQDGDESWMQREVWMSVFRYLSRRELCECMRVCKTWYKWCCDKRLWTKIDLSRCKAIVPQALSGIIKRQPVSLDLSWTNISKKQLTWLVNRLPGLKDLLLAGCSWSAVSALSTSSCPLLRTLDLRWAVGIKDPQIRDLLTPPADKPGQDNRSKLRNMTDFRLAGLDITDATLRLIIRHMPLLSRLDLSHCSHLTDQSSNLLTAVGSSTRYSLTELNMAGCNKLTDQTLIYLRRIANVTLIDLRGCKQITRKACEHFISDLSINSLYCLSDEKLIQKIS

[8] = target: Hypoxia-inducible factor 1-alpha inhibitor (Homo sapiens, UniProt Q9NWT6); assay: Inhibition of human FIH expressed in Escherichia coli by MALDI assay
[9] = target: T4, Lysine-specific demethylase 7A (Homo sapiens, UniProt Q6ZMT4); assay: Inhibition of human KDM7A catalytic domain expressed in Escherichia coli by MALDI assay
T4 sequence (Q6ZMT4 whole entry): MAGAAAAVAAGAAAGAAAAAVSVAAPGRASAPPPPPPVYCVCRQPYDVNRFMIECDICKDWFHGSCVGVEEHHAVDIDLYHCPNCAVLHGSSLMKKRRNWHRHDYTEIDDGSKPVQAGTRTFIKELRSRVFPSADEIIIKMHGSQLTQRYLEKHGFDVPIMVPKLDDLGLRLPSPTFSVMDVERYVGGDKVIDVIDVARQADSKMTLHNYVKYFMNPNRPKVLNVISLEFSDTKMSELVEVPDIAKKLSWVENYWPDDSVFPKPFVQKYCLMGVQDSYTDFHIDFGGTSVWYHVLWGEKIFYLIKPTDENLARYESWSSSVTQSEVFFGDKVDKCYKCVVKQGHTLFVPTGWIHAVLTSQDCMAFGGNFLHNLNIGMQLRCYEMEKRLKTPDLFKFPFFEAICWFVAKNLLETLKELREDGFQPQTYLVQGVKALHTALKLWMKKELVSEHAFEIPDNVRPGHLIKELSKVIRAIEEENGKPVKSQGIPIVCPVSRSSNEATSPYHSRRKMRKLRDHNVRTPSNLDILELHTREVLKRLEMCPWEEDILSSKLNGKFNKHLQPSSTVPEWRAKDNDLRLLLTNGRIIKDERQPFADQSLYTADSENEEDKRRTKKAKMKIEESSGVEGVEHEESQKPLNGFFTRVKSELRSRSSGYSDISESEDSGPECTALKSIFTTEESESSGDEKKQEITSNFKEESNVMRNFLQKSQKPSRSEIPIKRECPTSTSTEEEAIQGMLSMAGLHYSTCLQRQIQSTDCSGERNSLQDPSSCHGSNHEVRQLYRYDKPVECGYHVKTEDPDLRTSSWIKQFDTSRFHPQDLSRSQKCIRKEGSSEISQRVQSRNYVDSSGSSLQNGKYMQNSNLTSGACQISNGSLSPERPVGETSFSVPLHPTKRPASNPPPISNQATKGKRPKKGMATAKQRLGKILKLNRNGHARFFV

Chain of Egl nine homolog 1 (Q9GZT9 whole entry, the tested form may be a part): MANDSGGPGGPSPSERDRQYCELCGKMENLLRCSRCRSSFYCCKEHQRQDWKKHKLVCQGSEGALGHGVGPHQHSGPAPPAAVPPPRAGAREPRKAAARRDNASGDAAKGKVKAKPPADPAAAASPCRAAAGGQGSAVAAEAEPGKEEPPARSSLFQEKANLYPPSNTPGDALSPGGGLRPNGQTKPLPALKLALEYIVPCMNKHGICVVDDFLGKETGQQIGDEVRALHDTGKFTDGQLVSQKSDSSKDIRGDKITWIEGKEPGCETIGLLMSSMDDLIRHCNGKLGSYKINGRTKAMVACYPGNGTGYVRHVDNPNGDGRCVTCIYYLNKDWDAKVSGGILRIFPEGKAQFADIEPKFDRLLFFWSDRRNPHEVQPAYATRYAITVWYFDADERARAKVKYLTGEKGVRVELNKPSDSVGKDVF
Chain of Histone lysine demethylase PHF8 (Q9UPP1 whole entry): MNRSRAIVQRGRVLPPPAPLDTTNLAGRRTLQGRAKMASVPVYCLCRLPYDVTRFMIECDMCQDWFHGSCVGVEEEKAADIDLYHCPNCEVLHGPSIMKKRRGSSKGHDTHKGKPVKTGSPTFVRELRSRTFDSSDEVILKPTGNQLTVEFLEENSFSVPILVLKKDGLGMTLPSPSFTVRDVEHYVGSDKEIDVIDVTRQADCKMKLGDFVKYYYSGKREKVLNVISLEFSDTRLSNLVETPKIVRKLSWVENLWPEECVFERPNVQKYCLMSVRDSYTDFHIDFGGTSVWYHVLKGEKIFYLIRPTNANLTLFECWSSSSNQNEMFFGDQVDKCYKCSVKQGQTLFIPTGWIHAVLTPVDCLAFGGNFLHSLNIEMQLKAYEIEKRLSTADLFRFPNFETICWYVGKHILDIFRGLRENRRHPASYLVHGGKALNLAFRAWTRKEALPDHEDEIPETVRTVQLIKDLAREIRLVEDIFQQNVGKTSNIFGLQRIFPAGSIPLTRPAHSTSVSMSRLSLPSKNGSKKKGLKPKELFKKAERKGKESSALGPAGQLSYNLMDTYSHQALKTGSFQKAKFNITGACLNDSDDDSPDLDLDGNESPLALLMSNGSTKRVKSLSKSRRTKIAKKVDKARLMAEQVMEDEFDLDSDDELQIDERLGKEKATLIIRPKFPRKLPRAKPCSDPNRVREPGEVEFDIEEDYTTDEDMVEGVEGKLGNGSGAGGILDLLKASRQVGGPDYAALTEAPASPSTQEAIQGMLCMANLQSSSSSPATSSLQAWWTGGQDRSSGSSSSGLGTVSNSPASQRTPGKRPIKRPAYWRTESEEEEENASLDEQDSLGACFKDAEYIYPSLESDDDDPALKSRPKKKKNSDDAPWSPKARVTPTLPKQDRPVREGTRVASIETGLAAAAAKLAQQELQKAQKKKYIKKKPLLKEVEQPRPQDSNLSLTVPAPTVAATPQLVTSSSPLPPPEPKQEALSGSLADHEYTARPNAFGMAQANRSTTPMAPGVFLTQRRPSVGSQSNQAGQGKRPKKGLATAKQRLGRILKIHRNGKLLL
Chain of Hypoxia-inducible factor 1-alpha inhibitor (Q9NWT6 whole entry, the tested form may be a part): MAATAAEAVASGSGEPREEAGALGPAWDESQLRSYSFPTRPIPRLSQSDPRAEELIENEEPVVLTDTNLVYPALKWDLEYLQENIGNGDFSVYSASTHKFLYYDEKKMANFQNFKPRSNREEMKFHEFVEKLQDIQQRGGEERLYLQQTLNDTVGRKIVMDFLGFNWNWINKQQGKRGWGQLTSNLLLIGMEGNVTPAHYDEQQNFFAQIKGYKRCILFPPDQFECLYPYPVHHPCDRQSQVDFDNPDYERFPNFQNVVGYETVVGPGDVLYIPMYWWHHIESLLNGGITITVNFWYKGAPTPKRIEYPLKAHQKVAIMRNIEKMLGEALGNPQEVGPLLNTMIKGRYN
Chain of Lysine-specific demethylase 6B (O15054 whole entry, the tested form may be a part): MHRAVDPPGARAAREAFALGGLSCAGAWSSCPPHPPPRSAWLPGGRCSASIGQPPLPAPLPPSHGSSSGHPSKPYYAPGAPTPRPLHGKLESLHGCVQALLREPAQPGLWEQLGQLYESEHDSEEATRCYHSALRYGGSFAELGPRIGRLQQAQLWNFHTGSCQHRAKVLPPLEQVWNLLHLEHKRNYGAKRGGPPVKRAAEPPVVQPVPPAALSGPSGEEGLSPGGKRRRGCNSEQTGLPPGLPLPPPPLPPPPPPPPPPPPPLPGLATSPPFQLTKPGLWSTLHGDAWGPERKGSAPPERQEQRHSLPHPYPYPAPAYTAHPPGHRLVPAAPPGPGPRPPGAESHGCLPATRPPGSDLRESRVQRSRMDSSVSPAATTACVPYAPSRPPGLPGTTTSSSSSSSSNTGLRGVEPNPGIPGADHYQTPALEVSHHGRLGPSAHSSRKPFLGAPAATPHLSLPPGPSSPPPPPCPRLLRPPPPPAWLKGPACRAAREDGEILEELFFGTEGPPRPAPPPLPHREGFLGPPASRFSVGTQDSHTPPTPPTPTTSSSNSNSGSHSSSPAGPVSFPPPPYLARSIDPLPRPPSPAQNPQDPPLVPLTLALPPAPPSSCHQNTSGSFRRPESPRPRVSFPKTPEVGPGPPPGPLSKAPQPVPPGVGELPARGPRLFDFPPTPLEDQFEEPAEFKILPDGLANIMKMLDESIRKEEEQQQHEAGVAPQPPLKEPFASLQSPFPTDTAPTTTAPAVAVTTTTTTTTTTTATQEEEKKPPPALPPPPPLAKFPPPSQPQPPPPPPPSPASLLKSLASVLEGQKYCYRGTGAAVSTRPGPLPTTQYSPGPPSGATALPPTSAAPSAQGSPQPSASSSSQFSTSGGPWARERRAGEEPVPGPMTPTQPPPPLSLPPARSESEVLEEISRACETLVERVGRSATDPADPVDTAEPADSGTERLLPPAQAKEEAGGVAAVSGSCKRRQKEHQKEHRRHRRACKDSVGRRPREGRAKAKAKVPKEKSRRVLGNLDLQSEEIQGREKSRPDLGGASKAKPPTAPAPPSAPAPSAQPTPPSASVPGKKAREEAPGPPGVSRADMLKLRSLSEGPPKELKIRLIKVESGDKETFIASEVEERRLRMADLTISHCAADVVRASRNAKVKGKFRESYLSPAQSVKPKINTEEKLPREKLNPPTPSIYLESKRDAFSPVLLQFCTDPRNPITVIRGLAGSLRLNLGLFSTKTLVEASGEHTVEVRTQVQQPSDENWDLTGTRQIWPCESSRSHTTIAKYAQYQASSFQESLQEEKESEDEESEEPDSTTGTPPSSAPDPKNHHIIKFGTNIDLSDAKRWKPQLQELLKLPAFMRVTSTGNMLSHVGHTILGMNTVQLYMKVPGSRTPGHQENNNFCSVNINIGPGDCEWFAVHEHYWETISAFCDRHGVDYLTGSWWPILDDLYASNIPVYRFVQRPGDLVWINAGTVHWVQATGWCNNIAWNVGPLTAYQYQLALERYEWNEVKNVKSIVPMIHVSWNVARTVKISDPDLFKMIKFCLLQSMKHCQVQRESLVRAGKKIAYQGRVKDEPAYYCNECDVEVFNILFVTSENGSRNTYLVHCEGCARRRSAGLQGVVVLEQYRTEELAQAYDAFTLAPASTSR
Chain of Lysine-specific demethylase 5C (P41229 whole entry, the tested form may be a part): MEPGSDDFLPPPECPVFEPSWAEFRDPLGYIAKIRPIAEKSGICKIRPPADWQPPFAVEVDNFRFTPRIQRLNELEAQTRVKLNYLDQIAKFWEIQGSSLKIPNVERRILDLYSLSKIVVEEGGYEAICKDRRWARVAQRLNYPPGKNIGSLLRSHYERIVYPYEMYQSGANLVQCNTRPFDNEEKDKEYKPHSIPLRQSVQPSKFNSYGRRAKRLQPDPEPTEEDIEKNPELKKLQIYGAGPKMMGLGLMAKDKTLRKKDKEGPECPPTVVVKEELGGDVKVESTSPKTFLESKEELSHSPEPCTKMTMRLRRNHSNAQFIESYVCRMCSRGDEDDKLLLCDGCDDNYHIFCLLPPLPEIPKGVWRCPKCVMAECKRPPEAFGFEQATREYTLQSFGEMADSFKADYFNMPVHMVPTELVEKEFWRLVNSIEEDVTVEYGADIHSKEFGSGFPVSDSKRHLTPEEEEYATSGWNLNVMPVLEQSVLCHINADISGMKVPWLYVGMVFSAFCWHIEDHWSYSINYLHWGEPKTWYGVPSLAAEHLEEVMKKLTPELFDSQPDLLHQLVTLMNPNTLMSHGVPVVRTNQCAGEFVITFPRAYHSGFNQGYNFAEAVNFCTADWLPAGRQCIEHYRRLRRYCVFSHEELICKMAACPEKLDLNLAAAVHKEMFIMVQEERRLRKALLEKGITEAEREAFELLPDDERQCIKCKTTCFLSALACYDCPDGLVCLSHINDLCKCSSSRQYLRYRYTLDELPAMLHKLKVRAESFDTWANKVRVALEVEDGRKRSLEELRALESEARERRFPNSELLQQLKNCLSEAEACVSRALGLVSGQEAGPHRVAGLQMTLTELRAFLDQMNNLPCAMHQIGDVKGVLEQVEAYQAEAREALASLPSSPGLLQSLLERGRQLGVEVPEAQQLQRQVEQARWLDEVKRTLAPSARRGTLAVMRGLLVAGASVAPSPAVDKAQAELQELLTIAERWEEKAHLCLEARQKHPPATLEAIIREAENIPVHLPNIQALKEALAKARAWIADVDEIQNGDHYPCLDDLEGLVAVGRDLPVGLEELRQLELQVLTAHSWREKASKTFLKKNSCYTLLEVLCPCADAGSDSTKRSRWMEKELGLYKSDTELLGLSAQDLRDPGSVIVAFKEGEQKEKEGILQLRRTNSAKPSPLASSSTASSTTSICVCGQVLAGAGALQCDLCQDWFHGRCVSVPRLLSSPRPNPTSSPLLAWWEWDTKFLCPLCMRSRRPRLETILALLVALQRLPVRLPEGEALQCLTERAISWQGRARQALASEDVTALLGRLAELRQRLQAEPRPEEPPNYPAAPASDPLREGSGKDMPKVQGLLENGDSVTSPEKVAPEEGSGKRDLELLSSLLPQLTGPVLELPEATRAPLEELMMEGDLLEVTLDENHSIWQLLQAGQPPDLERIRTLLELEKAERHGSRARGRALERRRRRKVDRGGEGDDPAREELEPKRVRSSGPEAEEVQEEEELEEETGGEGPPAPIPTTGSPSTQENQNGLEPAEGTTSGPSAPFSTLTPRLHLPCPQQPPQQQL

| SMILES | IC50 [1] | IC50 [2] | IC50 (Egl nine homolog 1) | IC50 [3] | IC50 [4] | IC50 [5] | IC50 [6] | IC50 [7] | IC50 [8] | IC50 [9] |
| --- | --- | --- | --- | --- | --- | --- | --- | --- | --- | --- |
| CC(=O)CC(=O)CCC(=O)O [SUCCINYLACETONE] | > 100 µM | 23.9 µM | > 100 µM | 16.5 µM | 12.7 µM | 4.5 µM | 2.3 µM | 0.57 µM | > 100 µM |  |
| CN(C)OC(=O)CCC(=O)O | > 100 µM | > 100 µM | 6.3 µM | 41.7 µM | > 100 µM | 42 µM | 6.9 µM | 9.1 µM | > 100 µM |  |
| O=C(O)CCC(=O)NO | > 100 µM | 0.4 µM | 19.6 µM | 1.1 µM | 3 µM | 1.9 µM | 1.7 µM | 0.43 µM | > 100 µM |  |
| CN(C)NC(=O)CCC(=O)O | > 100 µM | > 100 µM | > 100 µM | > 100 µM | 127 µM | > 100 µM |  |  | > 100 µM | 2.1 µM |
| CN(C)NC(=O)CCC(=O)NN(C)C | > 100 µM | > 100 µM | > 100 µM | > 100 µM | > 100 µM | > 100 µM | 117 µM | > 100 µM | > 100 µM |  |
| C[N+](C)(C)NC(=O)CCC(=O)O | > 100 µM | > 100 µM | > 100 µM | > 100 µM | > 100 µM | > 100 µM | 35 µM | 63 µM | > 100 µM |  |
| CNNC(=O)CCC(=O)O | > 100 µM | 4.3 µM | 14.2 µM | > 100 µM | > 100 µM | 1.1 µM | 3.4 µM | 0.37 µM | > 100 µM |  |
| CC(C)NC(=O)CCC(=O)O | > 100 µM | > 100 µM | > 100 µM | > 100 µM | > 100 µM | > 100 µM | > 100 µM | > 100 µM | > 100 µM |  |
| CN(C)N(C)C(=O)CCC(=O)O | > 100 µM | > 100 µM | > 100 µM | > 100 µM | > 100 µM | > 100 µM | 11.5 µM | 3.7 µM | > 100 µM |  |
| NNC(=O)CCC(=O)O | > 100 µM | 0.2 µM | > 100 µM | > 100 µM | > 100 µM | 0.48 µM | 0.48 µM | 0.25 µM | > 100 µM |  |
